Assay outcomes: PubChem, several laboratories
H69AR growth 86K = blocks growth of human H69AR lung tumor cells | H69AR lung tumor viability, ATP luminescence, 72 h; stronger effect = lower value | viability, % at 10 µM | 6% of 85,000 active;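 active = viability at or below 40%; inactive = viability above 40%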;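 note: multidrug resistant small cell line overexpressing MRP-1 efflux transporter; 100% = mean luminescence of untreated control wells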
ERb coact inh = blocks coactivator binding to human estrogen receptor beta | 1.3% of 86,000 active | Q92731 | inhibition, % at 25.6 µM | TR-FRET ER-beta LBD / SRC1-Cy5 peptide binding; receptor agonist-loaded with 1 µM estradiol | AID 633;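 active = compounds whose percent inhibition of the receptor-coactivator binding signal exceeds about 50% in the single-dose screen, limit read from the data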;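 note: 0% = receptor plus peptide wells without compound and 100% = peptide-only wells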
Target sequence (Q92731 whole entry, looked up, the tested form may be a part): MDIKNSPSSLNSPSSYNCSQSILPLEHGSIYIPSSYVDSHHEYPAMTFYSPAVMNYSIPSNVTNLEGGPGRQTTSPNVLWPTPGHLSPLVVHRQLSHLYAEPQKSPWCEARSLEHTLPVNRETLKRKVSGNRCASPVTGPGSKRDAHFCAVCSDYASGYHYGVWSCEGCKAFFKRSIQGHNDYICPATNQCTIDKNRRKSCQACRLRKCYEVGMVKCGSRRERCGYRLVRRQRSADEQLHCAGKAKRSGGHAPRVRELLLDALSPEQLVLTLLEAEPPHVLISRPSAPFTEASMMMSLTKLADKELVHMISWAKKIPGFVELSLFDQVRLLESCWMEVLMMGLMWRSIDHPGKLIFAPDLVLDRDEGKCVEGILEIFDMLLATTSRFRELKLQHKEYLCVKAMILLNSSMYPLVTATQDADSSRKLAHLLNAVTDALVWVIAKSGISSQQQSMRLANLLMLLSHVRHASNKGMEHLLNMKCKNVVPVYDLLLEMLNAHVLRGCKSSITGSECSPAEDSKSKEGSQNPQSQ
Fibroblast inh = blocks proliferation of human lung fibroblasts; LL 47 human lung fibroblast viability, ATP luminescence; stronger effect = lower value; viability, % at 10 µM; 1.1% of 85,000 active;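 active = viability at or below 50% in the single dose screen; inactive = viability above 50%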;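 note: compound exposure lasted 72 h before the ATP readout; 100% = median luminescence of untreated cell-only wells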
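Times – overnight cell rest, 72 h compound treatment at 37 °C · Test system – human lung fibroblast line LL 47, low passage · Amount – 1,150 cells in each well · Controls – cell-only wells, no compound · Doses – 0.1% DMSO in all compound wells · Measured by – CellTiter-Glo luminescence · Buffer or medium – IMEM plus 15% FBS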
ERa SRC1 pot = ER-alpha (human) coactivator binding potentiation; P03372; TR-FRET ERalpha-LBD/SRC-Cy5 coactivator binding, 2 h; 100 = basal binding, no effect; coactivator binding (% of control), % at 25.6 µM; 1.3% of 86,000 active; in the data active = activity above about 200%;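 note: binding measured in presence of low estradiol as agonist stimulus; 0% = peptide alone without receptor and 100% = receptor with peptide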
ERa coact inh = ER-alpha (human) coactivator binding inhibition; P03372; TR-FRET ER-alpha LBD / SRC-1 peptide, estradiol-bound; inhibition, % at 25.6 µM; 1.7% of 86,000 active; AID 629; in the data active = inhibition above about 50%;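 note: 0% = receptor plus peptide control and 100% = peptide only without receptor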
HUVEC inhibit = blocks proliferation of human endothelial cells | HUVEC proliferation, CellTiter-Glo luminescence, 72 h; stronger effect = lower value | viability, % at 10 µM (by protocol) | 1.1% of 86,000 active | AID 648;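 active = viability at or below 30%; inactive = viability above 30%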;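 note: 100% = median luminescence of DMSO-only cell control wells on each plate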
The depositor's hits bear a star; . = not tested or not shown; [ ] = another dose, or the depositor's remark. Shown are actives, neighbours in structure and some others; about 9.2% of the full set was active somewhere.

SMILES | H69AR growth 86K | ERb coact inh | Fibroblast inh | ERa SRC1 pot | ERa coact inh | HUVEC inhibit
Cc1cccc(NC(=O)CSc2nc3ccccc3c3nc(CCc4c(C)n[nH]c4C)nn23)c1 | 1.1* | 45.2 | 26.1* | 30.9 | 66.5*[fluorescence artefact?] | 2.0*
Cc1occc1C(=O)NCCCc1ccccc1 | 101.9 | 57.9* | 105.2 | 103.4 | 4.1 | 107.7
O=C(NCc1nc2ccccc2[nH]1)c1cc2ccccc2oc1=O | 103.4 | 0.0 | 92.0 | 101.1 | 2.2 | 91.8
O=C(CSc1nnc(-c2c[nH]c3ccccc23)o1)N(Cc1ccccc1)c1ccc(F)cc1 | 55.7 | -1.6 | 108.0 | 139.9 | 0.1 | 81.9
Cc1ccc(Cl)cc1N1CCN(C(=O)CN(C2CCCCC2)S(C)(=O)=O)CC1 | 73.4 | -0.9 | 93.1 | 91.5 | -0.1 | 88.0
Cc1sc2nc(SCC(=O)NCc3ccco3)n(CCc3ccccc3)c(=O)c2c1C | 22.2* | 17.0 | 46.9* | 140.2 | 10.6 | 60.5
Cc1cc(C)n(-c2nc(C)nc(N)n2)n1 | 97.7 | -6.6 | 89.8 | 112.8 | -4.0 | 94.6
O=C(Nc1ccc(N2CCCCC2)cc1)c1ccc(F)cc1 | 91.8 | -4.0 | 97.2 | 104.5 | -0.8 | 112.7
O/N=C1\CC/C(=N\O)c2nn(-c3ccccc3Cl)nc21 | . | -6.0 | 47.4* | 121.0 | -5.7 | 76.5
Cc1ccc(NC(=O)Cn2nnc(-c3ccccc3NC(=O)c3cccs3)n2)cc1 | 6.8* | 21.3 | 46.4* | 110.9 | 17.3 | 18.6*
O=C(/C=N/O)NCc1ccncc1 | 95.3 | -3.7 | 108.6 | 150.5 | -5.2 | 101.8
O=C(c1cnc2n(c1=O)CCS2)N1CCN(c2ccc([N+](=O)[O-])cc2)CC1 | 75.4 | -1.2 | 96.5 | 107.8 | -6.9 | 113.2
COc1ccccc1NC(=O)NCCN1C(=O)C2C3C=CC(C3)C2C1=O (configuration not stated) | 54.0 | -8.2 | 115.4 | 143.9 | -3.3 | 107.3
O=C(COC(=O)c1cc(S(=O)(=O)N2CCCCC2)ccc1N1CCOCC1)NC1CCCCC1 | 89.8 | 8.3 | 91.0 | 84.8 | 8.8 | 81.8
Cc1ccc2cc3cc(C(=O)NCc4ccc5c(c4)OCO5)oc3nc2c1 | 85.7 | 34.6 | . | 125.0 | 51.2*[fluorescence artefact?] | 117.2
COCCCNC(=O)c1c(N)n(/N=C/c2cccs2)c2nc3ccccc3nc12 | 44.0 | 39.7 | 67.1 | 158.4 | 43.4 | 80.2
O=C(O)COCc1nc2ccccc2[nH]1 | 95.3 | -4.8 | 96.6 | 112.2 | -1.6 | 96.6
C[N+](C)(C)CCOP(=O)(O)OP(=O)([O-])OC[C@H]1O[C@@H](n2ccc(N)nc2=O)[C@H](O)[C@@H]1O | 100.3 | 0.0 | 92.4 | 121.4 | -5.5 | 99.7
Cc1ccccc1N1C(=O)c2sc3nc4c(c(=O)n3c2C1=O)CCC4 | 3.4* | 9.1 | 85.1 | 95.7 | -3.1 | 96.5
COc1ccc(-c2oc(NC(=O)CSc3ncn[nH]3)c(C#N)c2-c2ccc(OC)cc2)cc1 | 29.0* | -4.9 | 90.0 | 71.2 | 8.7 | 70.1
CCc1ccccc1NC(=O)c1nnn(CC(=O)Nc2cccc(C)c2)c1N | 92.3 | 7.8 | 93.3 | 115.1 | 7.5 | 93.8
COc1cc(C(=O)N2CCN(c3cc(Cl)ccc3Cl)CC2)cc(OC)c1OC | 33.2* | -9.9 | 53.2 | 102.5 | -1.7 | 42.6
CC1CCCCN1C(=O)CSc1nnc(-c2c[nH]c3ccccc23)o1 (configuration not stated) | 21.7* | -13.1 | 100.9 | 112.6 | 16.8 | 101.8
O=C1S/C(=C/c2ccc(N3CCOCC3)o2)C(=O)N1Cc1ccc(F)cc1 | 25.6* | -13.9 | 66.7 | 77.5 | -8.3 | 70.8
O=C(CSc1c2c(nc3cc(Cl)ccc13)CCCC2)NCc1ccco1 | 2.2* | -2.6 | 76.1 | 87.6 | 0.6 | 75.8
COc1cc2nc(NC(=O)c3ccccc3)[nH]c(=O)c2cc1OC | 64.8 | -1.5 | 101.1 | 124.2 | 0.2 | 102.7
CCC/C(=N/Nc1ccc(Cl)cc1)c1cnnc(-c2ccccc2)n1 | 69.4 | 67.1*[fluorescence artefact?] | 79.5 | 11.9 | 94.0* | 80.8
FC(F)C(F)(F)C(F)(F)C(F)(F)c1cc(-c2ccccc2)n[nH]1 | 30.2* | 5.7 | 82.3 | 90.8 | 2.5 | 13.9*
CCOCCn1c(SCc2c(F)cccc2Cl)nc2c1c(=O)[nH]c(=O)n2C | 80.0 | 11.6 | 97.1 | 79.3 | 6.6 | 95.3
COC(=O)c1[nH]c2cc(OC)ccc2c1N | 102.8 | -3.9 | 93.5 | 99.7 | 9.0 | 94.2
